Source: PubChem BioAssay
Compounds with a hit are over-represented: about 1.4% of the library has one in this group of screens.
HCV NS3 hel inh: inhibitors of Hepatitis C virus NS3 helicase | 290,000 compounds, 0.56% hits | AID 1800 | NS3 helicase DNA unwinding, Cy5 molecular beacon fluorescence | inhibition, % at 10.9 µM;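 active = inhibition above the mean of all tested compounds plus 3 SD, set per campaign, cut at about 35% in these data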;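 note: 0% = DMSO wells and 100% = thioflavine S control wells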
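Measured by: Cy5 fluorescence, 0 and 60 min reads / Assay system: NS3 helicase fragment of HCV / Control set: low DMSO, high thioflavine S at 110 µM / Times: 1 h reaction at 25 °C, ATP-initiated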
ZTA DNA inh: ZTA (EBV) inhibition in EBNA-1 counter-screen. P03206. 320,000 compounds, 0.15% hits. inhibition, % at 11 µM. ZTA-DNA binding, fluorescence polarization; in the data active = inhibition above about 33%
Target sequence (P03206 whole entry, looked up): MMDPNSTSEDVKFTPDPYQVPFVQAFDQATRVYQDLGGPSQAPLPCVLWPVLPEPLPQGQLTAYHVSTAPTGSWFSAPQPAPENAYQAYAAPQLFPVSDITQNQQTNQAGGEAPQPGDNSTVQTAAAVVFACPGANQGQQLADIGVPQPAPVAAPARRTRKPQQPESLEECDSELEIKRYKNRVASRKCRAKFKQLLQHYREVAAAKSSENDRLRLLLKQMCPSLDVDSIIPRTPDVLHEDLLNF
CTSL1 counter: cathepsin L1 inhibition, PFM18AAP counter-screen | recombinant F. hepatica cathepsin L1, Z-Leu-Arg-MCA fluorescence | inhibition, % at 5.96 µM | 300,000 compounds, 0.49% hits;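 active = inhibition above the mean of all tested compounds plus 3 SD, set per screening campaign, cut at about 17% in these data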;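 note: 0% = plate median of test compound wells and 100% = 1 µM Z-Phe-Ala-diazomethylketone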
EBNA-1 inhibitor: blocks EBNA-1 binding to DNA; AID 1950; 300,000 compounds, 0.34% hits; EBNA-1 DNA binding, fluorescence polarization; inhibition, % at 14.8 µM; in the data active = inhibition above about 28%
NS3 helicase cf: HCV NS3 helicase inhibition, confirmation assay | shares compounds with HCV NS3 hel inh | 1,600 compounds, 31% hits | NS3 helicase DNA unwinding, Cy5 molecular beacon fluorescence | inhibition, % at 10.9 µM;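 active = inhibition above the mean of all tested compounds plus 3 SD, cutoff set per campaign, cut at about 36% in these data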
FID counter trip: counter-screen for HCV NS3 helicase inhibitors: DNA intercalator displacement; shares compounds with HCV NS3 hel inh; DNA fluorescent intercalator displacement, fluorescence; inhibition, % at 7.9 µM; 1,600 compounds, 4% hits; AID 1945; in the data active = inhibition above about 37%;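 note: 0% = vehicle and 100% = reference compound; higher means more displacement of ethidium bromide from the DNA hairpin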
DNA FID DR: counter-screen for HCV NS3 helicase inhibitors: DNA intercalator displacement dose response | shares compounds with HCV NS3 hel inh | fluorescent intercalator displacement from DNA, fluorescence | IC50, µM | 120 tested, under 10 active | AID 2172; call rule not given here
* = called active by the depositor; i = inactive; · = not tested or not shown; + = active, no number.

SMILES	HCV NS3 hel inh	ZTA DNA inh	CTSL1 counter	EBNA-1 inhibitor	NS3 helicase cf	FID counter trip	others
Cc1ccc(NC(=O)CSc2nnc(-c3ccco3)o2)c(C)c1	20	2	2	-1	·	·
CCC(=O)Nc1ccc(C(=O)CSc2nnc(-c3ccccc3F)n2C2CC2)cc1	52*	3	-17	-4	-6	-21
O=c1ccc2c(-c3ccccc3)c3ccc(O)cc3oc-2c1	73*	6	-6	0	68*	-11	DNA FID DR=>79
Cc1ccc(/C=C/C(=O)c2ccccc(=O)c2O)cc1C	40*	12	-5	13	85*	17	DNA FID DR=>79
CCCc1cc(C(=O)N2CCCC(Cc3ccccc3C)(C(=O)OCC)C2)no1 (centres undefined)	0	0	1	-5	·	·
O=C(O)C1Nc2c(O)cccc2C2C=CCC12 (centres undefined)	58*	30	-3	42*	110*	14	DNA FID DR=>79
CCn1c(COc2ccccc2C)nnc1SCC(=O)O	-10	3	-3	-1	·	·
O=C(Nc1ccc(N2CCCC2)cc1)c1cccc(-c2cc3ccccc3oc2=O)c1	-21	6	-2	-15	·	·
Cc1cc(C(=O)CSc2nn3c(=O)c(C(C)(C)C)nnc3s2)c(C)n1-c1ccc(F)cc1	40*	1	4	1	3	-27
CCOC(=O)c1c(NC2OC(=O)c3c2ccc(OC)c3OC)sc(C(=O)OC(C)(C)C)c1C (centres undefined)	5	11	0	2	·	·
Cc1cccc(N=C2NC(=O)S/C2=C\c2ccco2)c1	37*	-16	2	-5	0	20
O=C(O)c1cc(N/N=C/c2ccc(OCc3ccccc3)cc2)ccc1Cl	42*	-2	-5	3	67*	5
C(=N\C(/N=C/c1ccco1)c1ccco1)/c1ccco1	25	-15	1	-16	·	·
Cc1ccccc1NC(=O)CSc1nnc(-c2ccco2)c(-c2ccco2)n1	41*	10	7	3	51*	-8	DNA FID DR=>79
Cc1ccc(N=C2NC(=O)/C(=C\c3ccco3)S2)cc1	40*	1	-1	8	-4	-3
Cc1ccc(NC2=C(Cl)C(=O)c3ccccc3C2=O)cc1	7	-7	5	7	·	·
C#CCOCCOCCOCCNc1nc(N2CCN(C(=O)CCCCCCCCCCNC(=O)[C@@H](CCSC)n3cc(CCO)nn3)CC2)nc(N2CCN(C(=O)CCCCCCCCCCNC(=O)[C@H](CCC(=O)O)n3cc(CCCCCN)nn3)CC2)n1	·	-12	-2	6	·	·
N#Cc1cn(CCOC(=O)c2cccc(C(F)(F)F)c2)c(=O)[nH]c1=O	-13	13	4	-16	·	·
Cc1ccc(S(=O)(=O)Nc2ccc(C(=O)N3CCN(c4ccccc4O)CC3)cc2)cc1[N+](=O)[O-]	·	3	4	-13	·	·
Nc1ccc2c(c1)C(=O)c1ccccc1-2	·	0	-1	-3	·	·
CCOc1ccccc1-c1c2cc(O)c(=O)cc-2oc2cc(O)c(O)cc12	52*	·	·	·	94*	i
O=C(O)C1Nc2c(Cl)cc(Cl)cc2C2C=CCC12 (centres undefined)	9	15	-1	17	·	·
CCOC(=O)C(C(C)=O)c1c(Br)c(O)c(O)c2c(C(=O)c3ccc(C)cc3)coc12 (centres undefined)	38*	9	0	8	-3	16
COc1ccc(NC(=O)N2CCCC2C(=O)NC2CCCC2)cc1 (centres undefined)	-5	-12	-2	-7	·	·
COc1ccc(N(CC(=O)Nc2cccc(C)c2)S(=O)(=O)c2ccc(C)cc2)cc1OC	92*	10	-3	21	-6	-3
SMILES	HCV NS3 hel inh	ZTA DNA inh	CTSL1 counter	EBNA-1 inhibitor	NS3 helicase cf	FID counter trip	others
Cc1ccc(C)c2[nH]c(=O)c(C(c3nnnn3Cc3ccco3)N3CCc4ccccc4C3)cc12 (centres undefined)	39*	-1	1	0	4	-8
COC(=O)c1c(NC(=O)Cn2cc([N+](=O)[O-])cn2)sc2c1CCC2	-1	-17	3	2	·	·
O=C(c1cncc(Br)c1)N1CCN(c2ccc(N3CCOCC3)nn2)CC1	-4	3	-3	7	·	·
O=C(NC1CCN(Cc2ccccc2)CC1)c1ccc2c(c1)OCCCO2	-1	-21	-3	-6	·	·
COc1ccccc1NS(=O)(=O)c1cccc(NC(=O)c2nn(C)c(=O)c3ccccc23)c1	·	11	·	·	·	·
Cc1ccc(C)n1-c1cc(S(=O)(=O)N2CCOCC2)ccc1N1CCCC1	3	9	0	0	·	·
O=C(CCc1c[nH]c2ccccc12)NCc1cccc(Cl)c1	-8	4	-2	-18	·	·
Cc1sc2nc3c(SC(C)C(=O)O)cc(C(=O)c4ccccc4O)cn3c(=O)c2c1C (centres undefined)	45*	22	3	15	70*	56*
O=C(Nc1ccccc1)OCc1cc(-c2ccccc2Cl)on1	-11	1	-6	-4	·	·
O=S1(=O)CCOCCN1Cc1ccc(Cl)cc1Cl	37*	-6	-5	2	-18	6
C=CCOc1c(Cl)cc(CNc2ccc(N(C)C)cc2)cc1OC	51*	+	-1	+	23	21
CC1(C)Oc2ccc3ccc(=O)oc3c2CC1O (centres undefined)	5	-6	1	-11	·	·
O=C1NC(=S)S/C1=C\c1ccc(SCc2ccco2)o1	76*	92*	2	27	81*	31
O=C(O)c1cc(N/N=C/c2ccc(N3CCOCC3)s2)ccc1Cl	47*	2	6	1	80*	27
O=C(Nc1ccccn1)C1(c2cccs2)CCOCC1	-1	-4	0	-4	·	·
O=C(/C=C/Nc1ccc(F)cc1)c1ccc(Oc2ncccn2)cc1	4	-16	2	-4	·	·
Cc1cccc2nc(-c3ccco3)c(Nc3ccc4c(c3)OCO4)n12	40*	15	-3	-6	9	3
NC(=O)c1ccc2c(=O)c(O)c(-c3cc(Cl)c(N)c(Cl)c3)[nH]c2c1	38*	3	0	13	6	12
COc1cc2c(cc1OC)C(C1C(=O)CCCC1=O)N(C(=O)CCl)CC2 (centres undefined)	8	4	1	-6	·	·
